# Data from ChEMBL document CHEMBL4689842, “EUbOPEN Chemogenomics Library wave 1” (2021).
# Test system: Fibroblast
# Assay: Multiplex assay against human fibroblast
# Type: toxicity, cell-based
# How it was run: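 Imaging took place on a CQ1 microscope at 37°C and 5% CO2 once compound had been added to live cells stained at seeding with Hoechst33342, BioTracker Green Microtubule Cytoskeleton Dye, MitoTracker Red and Annexin V Alexa Fluor 680. CellPathfinder machine-learning gating classed cells as Hoechst high-intensity objects or normal cells, classed normal cells as having healthy, pyknosed or fragmented nuclei, and classed pyknosed cells as mitotic or apoptotic. Tubulin, mitochondrial-mass and membrane-permeability phenotypes are per cents of the healthy-nucleus cells.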
# [1] = 12 h, 1 µM, compound concentration 1 uM, replicate 1
# [2] = 12 h, 1 µM, compound concentration 1 uM, replicate 2
# [3] = 12 h, 10 µM, compound concentration 10 uM, replicate 1
# [4] = 12 h, 10 µM, compound concentration 10 uM, replicate 2
# [5] = 24 h, 1 µM, compound concentration 1 uM, replicate 1
# [6] = 24 h, 1 µM, compound concentration 1 uM, replicate 2
# [7] = 24 h, 10 µM, compound concentration 10 uM, replicate 1
# [8] = 24 h, 10 µM, compound concentration 10 uM, replicate 2
structure (smiles),measurement,setting,value
C=CC(=O)Nc1cccc(Oc2nc(Nc3ccc(N4CCN(C)CC4)cc3OC)ncc2Cl)c1,Population Fragmented Nuclei (%),[1],28%
same,Population Healthy Nuclei (%),[1],65%
same,Population Hoechst High Intensity Objects (%),[1],24%
same,Population Mitochondria Different-Phenotype (%),[1],14%
same,Population Normal (%),[1],75%
same,Population Pyknosed Nuclei (%),[1],6%
same,Population Tubulin-Different-Phenotype (%),[1],45%
same,Total Cell Count,[1],324
same,Population Apoptotic (%),[2],60%
same,Population Fragmented Nuclei (%),[2],44%
same,Population Healthy Nuclei (%),[2],48%
same,Population Hoechst High Intensity Objects (%),[2],23%
same,Population Membrane Permeable-Phenotype (%),[2],5%
same,Population Mitochondria Different-Phenotype (%),[2],26%
same,Population Mitotic Cells (%),[2],40%
same,Population Normal (%),[2],76%
same,Population Pyknosed Nuclei (%),[2],7%
same,Population Tubulin-Different-Phenotype (%),[2],64%
same,Total Cell Count,[2],92
same,Population Apoptotic (%),[3],62%
same,Population Fragmented Nuclei (%),[3],39%
same,Population Healthy Nuclei (%),[3],42%
same,Population Hoechst High Intensity Objects (%),[3],15%
same,Population Membrane Permeable-Phenotype (%),[3],7%
same,Population Mitochondria Different-Phenotype (%),[3],2%
same,Population Mitotic Cells (%),[3],37%
same,Population Normal (%),[3],84%
same,Population Pyknosed Nuclei (%),[3],18%
same,Population Tubulin-Different-Phenotype (%),[3],10%
same,Total Cell Count,[3],237
same,Population Apoptotic (%),[4],20%
same,Population Fragmented Nuclei (%),[4],57%
same,Population Healthy Nuclei (%),[4],34%
same,Population Hoechst High Intensity Objects (%),[4],36%
same,Population Membrane Permeable-Phenotype (%),[4],18%
same,Population Mitochondria Different-Phenotype (%),[4],4%
same,Population Mitotic Cells (%),[4],80%
same,Population Normal (%),[4],64%
same,Population Pyknosed Nuclei (%),[4],7%
same,Population Tubulin-Different-Phenotype (%),[4],18%
same,Total Cell Count,[4],100
same,Population Apoptotic (%),[5],61%
same,Population Fragmented Nuclei (%),[5],29%
same,Population Healthy Nuclei (%),[5],60%
same,Population Hoechst High Intensity Objects (%),[5],47%
same,Population Membrane Permeable-Phenotype (%),[5],1%
same,Population Mitochondria Different-Phenotype (%),[5],26%
same,Population Mitotic Cells (%),[5],38%
same,Population Normal (%),[5],52%
same,Population Pyknosed Nuclei (%),[5],9%
same,Population Tubulin-Different-Phenotype (%),[5],38%
same,Total Cell Count,[5],265
same,Population Apoptotic (%),[6],66%
same,Population Fragmented Nuclei (%),[6],31%
same,Population Healthy Nuclei (%),[6],56%
same,Population Hoechst High Intensity Objects (%),[6],37%
same,Population Membrane Permeable-Phenotype (%),[6],7%
same,Population Mitochondria Different-Phenotype (%),[6],48%
same,Population Mitotic Cells (%),[6],33%
same,Population Normal (%),[6],62%
same,Population Pyknosed Nuclei (%),[6],12%
same,Population Tubulin-Different-Phenotype (%),[6],70%
same,Total Cell Count,[6],77
same,Population Apoptotic (%),[7],70%
same,Population Fragmented Nuclei (%),[7],33%
same,Population Healthy Nuclei (%),[7],50%
same,Population Hoechst High Intensity Objects (%),[7],19%
same,Population Membrane Permeable-Phenotype (%),[7],3%
same,Population Mitochondria Different-Phenotype (%),[7],4%
same,Population Mitotic Cells (%),[7],30%
same,Population Normal (%),[7],80%
same,Population Pyknosed Nuclei (%),[7],16%
same,Population Tubulin-Different-Phenotype (%),[7],10%
same,Total Cell Count,[7],231
same,Population Apoptotic (%),[8],0%
same,Population Fragmented Nuclei (%),[8],61%
same,Population Healthy Nuclei (%),[8],35%
same,Population Hoechst High Intensity Objects (%),[8],29%
same,Population Membrane Permeable-Phenotype (%),[8],4%
same,Population Mitochondria Different-Phenotype (%),[8],9%
same,Population Mitotic Cells (%),[8],100%
same,Population Normal (%),[8],70%
same,Population Pyknosed Nuclei (%),[8],3%
same,Population Tubulin-Different-Phenotype (%),[8],14%
same,Total Cell Count,[8],85
CC(C)CC(=O)Nc1[nH]nc2c1CN(C(=O)C1CCN(C)CC1)C2(C)C [PHA-793887],Population Apoptotic (%),[1],81%
same,Population Fragmented Nuclei (%),[1],21%
same,Population Healthy Nuclei (%),[1],60%
same,Population Hoechst High Intensity Objects (%),[1],11%
same,Population Membrane Permeable-Phenotype (%),[1],4%
same,Population Mitochondria Different-Phenotype (%),[1],3%
same,Population Mitotic Cells (%),[1],18%
same,Population Normal (%),[1],88%
same,Population Pyknosed Nuclei (%),[1],18%
same,Population Tubulin-Different-Phenotype (%),[1],4%
same,Total Cell Count,[1],233
same,Population Apoptotic (%),[2],50%
same,Population Fragmented Nuclei (%),[2],48%
same,Population Healthy Nuclei (%),[2],31%
same,Population Hoechst High Intensity Objects (%),[2],46%
same,Population Membrane Permeable-Phenotype (%),[2],22%
same,Population Mitochondria Different-Phenotype (%),[2],44%
same,Population Mitotic Cells (%),[2],50%
same,Population Normal (%),[2],53%
same,Population Pyknosed Nuclei (%),[2],20%
same,Population Tubulin-Different-Phenotype (%),[2],22%
same,Total Cell Count,[2],54
same,Population Apoptotic (%),[3],73%
same,Population Fragmented Nuclei (%),[3],23%
same,Population Healthy Nuclei (%),[3],66%
same,Population Hoechst High Intensity Objects (%),[3],12%
same,Population Membrane Permeable-Phenotype (%),[3],4%
same,Population Mitochondria Different-Phenotype (%),[3],7%
same,Population Mitotic Cells (%),[3],26%
same,Population Normal (%),[3],87%
same,Population Pyknosed Nuclei (%),[3],10%
same,Population Tubulin-Different-Phenotype (%),[3],4%
same,Total Cell Count,[3],277
same,Population Apoptotic (%),[4],33%
same,Population Fragmented Nuclei (%),[4],68%
same,Population Healthy Nuclei (%),[4],24%
same,Population Hoechst High Intensity Objects (%),[4],33%
same,Population Membrane Permeable-Phenotype (%),[4],20%
same,Population Mitochondria Different-Phenotype (%),[4],40%
same,Population Mitotic Cells (%),[4],66%
same,Population Normal (%),[4],66%
same,Population Pyknosed Nuclei (%),[4],7%
same,Population Tubulin-Different-Phenotype (%),[4],30%
same,Total Cell Count,[4],62
same,Population Apoptotic (%),[5],71%
same,Population Fragmented Nuclei (%),[5],20%
same,Population Healthy Nuclei (%),[5],65%
same,Population Hoechst High Intensity Objects (%),[5],13%
same,Population Membrane Permeable-Phenotype (%),[5],6%
same,Population Mitochondria Different-Phenotype (%),[5],1%
same,Population Mitotic Cells (%),[5],28%
same,Population Normal (%),[5],86%
same,Population Tubulin-Different-Phenotype (%),[5],3%
same,Total Cell Count,[5],225
same,Population Apoptotic (%),[6],66%
same,Population Fragmented Nuclei (%),[6],57%
same,Population Healthy Nuclei (%),[6],28%
same,Population Hoechst High Intensity Objects (%),[6],37%
same,Population Membrane Permeable-Phenotype (%),[6],16%
same,Population Mitochondria Different-Phenotype (%),[6],25%
same,Population Mitotic Cells (%),[6],33%
same,Population Normal (%),[6],62%
same,Population Pyknosed Nuclei (%),[6],14%
same,Population Tubulin-Different-Phenotype (%),[6],16%
same,Total Cell Count,[6],67
same,Population Apoptotic (%),[7],61%
same,Population Fragmented Nuclei (%),[7],23%
same,Population Healthy Nuclei (%),[7],64%
same,Population Hoechst High Intensity Objects (%),[7],11%
same,Population Membrane Permeable-Phenotype (%),[7],3%
same,Population Mitochondria Different-Phenotype (%),[7],6%
same,Population Mitotic Cells (%),[7],38%
same,Population Normal (%),[7],88%
same,Population Pyknosed Nuclei (%),[7],12%
same,Population Tubulin-Different-Phenotype (%),[7],6%
same,Total Cell Count,[7],284
same,Population Apoptotic (%),[8],100%
same,Population Fragmented Nuclei (%),[8],72%
same,Population Healthy Nuclei (%),[8],20%
same,Population Hoechst High Intensity Objects (%),[8],32%
same,Population Membrane Permeable-Phenotype (%),[8],0%
same,Population Mitochondria Different-Phenotype (%),[8],11%
same,Population Mitotic Cells (%),[8],0%
same,Population Normal (%),[8],67%
same,Population Pyknosed Nuclei (%),[8],6%
same,Population Tubulin-Different-Phenotype (%),[8],22%
same,Total Cell Count,[8],64
